Screening results: PubChem, several laboratories
Only some compounds are listed: those with a hit (about 2.4% of all), similar ones and a draw of the others.
NR2E3 ag-1: inhibitors of NR2E3-RetCOR corepressor binding, primary screen, NR2E3 agonist project, biochemical, TR-FRET, GST-NR2E3, biotin-RetCOR | Photoreceptor-specific nuclear receptor (Homo sapiens), Q9Y5X4 | 1536-well | inhibition of corepressor binding, % at 4.78 µM | actives 0.12% (n = 320,000);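 active means percent inhibition above the cutoff of mean plus 3 SD of all tested compounds, set per screening campaign, cut at about 20% in these data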;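 further: 0% = DMSO wells and 100% = biotin wells as full block of FRET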
Target sequence (Q9Y5X4 whole entry, looked up): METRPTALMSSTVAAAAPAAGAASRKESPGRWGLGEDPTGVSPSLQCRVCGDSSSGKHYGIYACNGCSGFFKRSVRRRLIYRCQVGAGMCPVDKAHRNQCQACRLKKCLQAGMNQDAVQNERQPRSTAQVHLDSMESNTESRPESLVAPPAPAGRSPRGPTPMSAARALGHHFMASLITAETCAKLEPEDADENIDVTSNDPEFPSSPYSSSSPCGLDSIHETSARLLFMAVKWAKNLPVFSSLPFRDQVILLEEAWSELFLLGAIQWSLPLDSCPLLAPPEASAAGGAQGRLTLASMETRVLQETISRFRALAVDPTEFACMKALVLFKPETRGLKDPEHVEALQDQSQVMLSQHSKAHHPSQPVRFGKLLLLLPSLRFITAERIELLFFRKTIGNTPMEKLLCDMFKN
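System: GST-NR2E3 and biotin-RetCOR proteins; probe or stimulus: 7 nM biotin-RetCOR; doses: compound at 4.8 µM, single dose; schedule: Compound–protein incubation for 5 h at 4 °C; detection: time-resolved FRET; read-out: percent inhibition; controls: biotin wells as high control, 0.6% DMSO wells as low control; format: 1536-well plates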
MPTP block: mitochondrial permeability transition pore inhibitors, primary screen, biochemical, isolated mouse mitochondria, absorbance; AID 602449, 2012; actives 1.4% (n = 360,000); inhibition, % at 10 µM; Ca2+ swelling absorbance, 30 min;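 active means inhibition of 50% or more, scaled per plate between neutral and stimulator controls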;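 further: 0% = DMSO wells given calcium and 100% = 1 mM EGTA wells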
aDG glyco up: activators of alpha-DG glycosylation, primary screen, uHTS, Pro5-aDG cells, AlphaScreen; alpha-DG glycosylation AlphaScreen (IIH6); 0% Pro5, 100% B10-LARGE cell signal; activation, % at 10 µM; actives 0.22% (n = 360,000);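 active means activation of at least 8% versus controls, or a plate z-score of at least 8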;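 further: Pro5 are CHO cells carrying HIG-tagged alpha-DG that lacks glycosylation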
Jurkat NFkB inh: inhibitors of induced NF-kB luciferase reporter, primary screen, TCR NF-kB activation inhibitor project, cell-based, luminescence, uHTS; Jurkat, PMA/ionomycin-induced NF-kB luciferase reporter; inhibition, % at 4 µM; actives 0.53% (n = 330,000); in the data active means inhibition above about 50%
NR2E3 ag-2: NR2E3 agonists in two-hybrid cells, primary screen, cell-based, luminescence, CHO-S, Gal4-NCOR/VP16-NR2E3; luciferase; inhibition of corepressor binding, % at 3.98 µM; Photoreceptor-specific nuclear receptor (Homo sapiens), Q9Y5X4; actives 0.35% (n = 360,000);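 active means inhibition above the mean of all tested compounds plus 3 SD, cut at about 70% in these data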;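 further: 0% = DMSO with NR2E3 transfected cells and 100% = cells lacking NR2E3 construct; higher means lower luciferase signal from less NR2E3 corepressor binding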
697 NFkB inh: inhibitors of PMA/ionomycin-induced NF-kB reporter, 697 cells, primary screen, B-cell NF-kB inhibitor project, cell-based, luminescence, uHTS | 697 B-cell NF-kB luciferase reporter, 16 h | inhibition, % at 4 µM | actives 0.33% (n = 330,000) | AID 435022, 2010; in the data active means inhibition above about 35%
Rh123 counter: fluorescence retest of MPTP screen hits in isolated mitochondria, single concentration. shares compounds with MPTP block. membrane potential, Rhodamine 123 fluorescence. inhibition, % at 10 µM. actives 78% (n = 5,000); in the data active means inhibition above about 22%;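 further: 0% = DMSO vehicle and 100% = positive control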
MPTP swell DR: mitochondrial permeability transition pore inhibitors, dose response, biochemical, absorbance, uHTS hits | actives 58% (n = 780) | shares compounds with MPTP block | IC50, µM | isolated mitochondria swelling; in the data active means IC50 below about 20 µM
MPTP counter DR: fluorescent counter-screen in isolated mitochondria, dose response, counter-screen for MPTP inhibitor project, biochemical, fluorescence, uHTS hits | shares compounds with MPTP block | isolated mitochondria counterscreen, fluorescence read-out | IC50, µM | actives 49% (n = 780) | AID 651564, 2012; in the data active means IC50 below about 80 µM
The depositor's hits bear a star; i = inactive; nt = not tested or not shown.

SMILES	NR2E3 ag-1	MPTP block	aDG glyco up	Jurkat NFkB inh	NR2E3 ag-2	697 NFkB inh	Rh123 counter	others
Cc1cc(C)c2cccc(N)c2n1	-2	-1	0	3	-9	-44	nt
Cc1ccc(Cn2ncc3c(N4CCCC4)ncnc32)cc1	-1	62*	0	6	11	-18	1	MPTP swell DR=>100;MPTP counter DR=>80
Cc1cccc(CN2CCC(N3CC(C)OC(C)C3)CC2)c1 (stereo unspecified)	2	0	0	7	-54	-13	nt
COc1ccc(CNC(=O)C2Cc3c(-c4cccc(F)c4)ccnc3O2)cc1OC (stereo unspecified)	nt	0	0	nt	-9	nt	nt
COc1ccc(CNC(=S)Nc2ccc(F)c(Cl)c2)cc1	1	96*	0	-9	-7	-3	97*
Fc1cccc(NC(=S)NCc2ccccc2Cl)c1	2	86*	0	5	-21	-5	97*
COc1cccc(-c2cnc(C(O)c3ccc(C(C)(C)C)cc3)[nH]2)c1 (stereo unspecified)	nt	3	0	nt	-43	nt	nt
Fc1cccc(Cl)c1CN1CCN(c2nc3ccccc3s2)CC1	nt	-2	0	nt	-129	nt	nt
CCOC(=O)C(=N/O)/C(C)=N/NC(=O)C(=O)Nc1ccc(Cl)cc1	0	82*	1	9	45	6	69*
CCCSc1nsc(NC(=O)CCC)n1	6	-2	0	-58	-144	-127	nt
Cc1cccc(/C=N\NC(=O)c2ccc(Cl)cc2)c1O	0	74*	2	-13	-78	-186	80*
O=C(CSc1nnc(-c2ccncc2)o1)Nc1ccccc1C(F)(F)F	-1	0	0	-6	14	-2	nt
CSc1ncccc1C(=O)N1CCN(S(=O)(=O)c2ccc(F)cc2)CC1	0	0	0	9	-20	18	nt
c1ccc(C2=NNC(c3ccccn3)=NN2)nc1	1	-1	0	-91	-40	-99	nt
COc1ccc(C(=O)C=Cc2ccc(OCc3ccccc3)c(OC)c2)cc1OC	nt	0	0	nt	-29	nt	nt
CCn1c(SCc2ccc(C#N)cc2)nnc1-c1ccc(S(=O)(=O)N2CCCCC2)cc1	-2	4	1	14	1	-13	nt
c1ccc(COc2ccc(CNCc3cccs3)cc2)cc1	-1	96*	0	-19	-16	0	-1	MPTP swell DR=6.4*;MPTP counter DR=31*
COc1ccc(-c2nnc(Nc3nc4c(OC)cccc4s3)o2)cc1	2	2	0	nt	35	nt	nt
O=C(Nc1ccccc1)Nc1cccc(Cl)c1	1	96*	2	-41	-75	-47	87*
CCOC(=O)c1c(-c2ccccc2)csc1NC(=O)CSc1nc(N)cc(N)n1	-1	80*	1	20	25	-27	43*
Cc1sc2c(=O)n3c(nc2c1C(=O)NCCCN1CCOCC1)CCCCC3	-1	0	0	1	-7	7	nt
Cn1cccc1C1C=C(c2ccc(C(C)(C)C)cc2)Nc2ncnn21 (stereo unspecified)	-1	82*	0	1	-6	-4	69*
CN1C(C(=O)NCc2ccco2)=CC(c2ccc(F)cc2)=NS1(=O)=O	-3	-1	0	8	-23	-7	nt
COc1cc(Cl)c(C)cc1NC(=O)c1ccc(NS(=O)(=O)c2ccc(F)c(F)c2)cc1	1	51*	1	1	22	6	60*
O=C(Nc1cc(Cl)ccc1-n1cncn1)c1ccco1	-1	-1	0	-4	5	-6	nt
SMILES	NR2E3 ag-1	MPTP block	aDG glyco up	Jurkat NFkB inh	NR2E3 ag-2	697 NFkB inh	Rh123 counter	others
CCOC(=O)N1CCN(S(=O)(=O)c2ccc(C(=O)N(CCCN(C)C)c3nc4c(F)cc(F)cc4s3)cc2)CC1	-3	51*	0	0	-7	15	-9	MPTP swell DR=19*;MPTP counter DR=>80
Cc1nnsc1C(=O)Nc1ccc(S(=O)(=O)N2CCCCC2C)cc1 (stereo unspecified)	1	0	0	2	-2	-14	nt
CN(C(=O)COC(=O)Cc1c(F)cccc1Cl)c1c(N)n(Cc2ccccc2)c(=O)[nH]c1=O	5	0	0	5	-7	15	nt
CCOC(=O)N1CCN(S(=O)(=O)c2ccc(C(=O)Nc3nc4ccc(F)cc4s3)cc2)CC1	-1	62*	0	9	-10	-11	1	MPTP swell DR=i;MPTP counter DR=6.3*
CCOC(=O)c1ccc(NC(=O)Nc2ccc(OC)c(OC)c2)cc1	4	65*	0	-4	19	-17	69*
CN1CCN(/N=C/c2c3ccccc3c(Cl)c3ccccc23)CC1	2	91*	0	-13	3	2	-21
Cc1ccc(CC(=O)Nc2ncc([N+](=O)[O-])s2)cc1	0	66*	0	-28	-125	-39	90*
O=c1[nH]c(-c2ccccc2F)nc2c1sc(=S)n2Cc1ccccc1	1	66*	0	1	-2	6	69*
COc1ccc(NS(=O)(=O)c2ccc(N3CCOCC3)c(NC(=O)C(C)C)c2)cc1	-3	76*	0	2	33	-25	55*
CN(C(=S)Nc1ccc(SC(F)F)cc1)c1ccc(O)cc1	-1	97*	0	1	-54	-25	82*
O=C(NC(NC(=S)Nc1ccccc1Cl)C(Cl)(Cl)Cl)c1cccc(Cl)c1 (stereo unspecified)	1	77*	5	21	15	8	62*
COc1cc(CNCc2cccc3ccccc23)cc(OC)c1	-3	1	0	5	-7	9	nt
COc1ccc(-c2nc(CN3CCN(c4ncnc5ccccc45)CC3)c(C)o2)c(OC)c1	4	66*	6	8	46	-28	29*
CCOC(=O)c1ccc(NC(=S)NC2CCCC2)cc1	-2	95*	0	-31	-16	-32	96*
CC(C)CN(C(=O)Cn1nnc(-c2ccc(Cl)cc2)n1)C1CCS(=O)(=O)C1 (stereo unspecified)	nt	0	0	nt	-29	nt	nt
